Measurements gathered from unrelated publications.
Each line is one published result; the experiments were not run side by side.
KIT V559D: Mast/stem cell growth factor receptor Kit (KIT, Homo sapiens, UniProt P10721, V559D)
KIT A829P: Mast/stem cell growth factor receptor Kit (KIT, Homo sapiens, UniProt P10721, A829P)
KIT autoinhibited: Mast/stem cell growth factor receptor Kit, autoinhibited (KIT, Homo sapiens, UniProt P10721)
KIT T670I/V559D: Mast/stem cell growth factor receptor Kit (KIT, Homo sapiens, UniProt P10721, T670I/V559D)
KIT D816V: Mast/stem cell growth factor receptor Kit (KIT, Homo sapiens, UniProt P10721, D816V)
KIT D816H: Mast/stem cell growth factor receptor Kit (KIT, Homo sapiens, UniProt P10721, D816H)
KIT L576P: Mast/stem cell growth factor receptor Kit (KIT, Homo sapiens, UniProt P10721, L576P)
KIT: Mast/stem cell growth factor receptor Kit (KIT, Homo sapiens, UniProt P10721)
KIT V559D/V654A: Mast/stem cell growth factor receptor Kit (KIT, Homo sapiens, UniProt P10721, V559D/V654A)

O=C(NCC1CCOCC1)c1n[nH]cc1NC(=O)c1c(F)cccc1F
remaining binding (KIT V559D; binding; competition with immobilised ligand; 1 µM): 100%

COc1cnc(Nc2cccc(S(N)(=O)=O)c2)nc1N1CCN(c2ccccc2)C(=O)C1
remaining binding (KIT A829P; binding; competition with immobilised ligand; 1 µM): 68%

Cc1cc(NC(=O)c2cccc(S(F)(F)(F)(F)F)c2)cc(-n2ccn3nc(-c4cccnc4)cc23)c1
remaining binding (KIT autoinhibited; cell-free assay; competition with immobilised ligand; 1 µM): 70.3%

O=C(Nc1c[nH]nc1C(=O)NC1CCNCC1)c1cc(F)cc(F)c1
remaining binding (KIT T670I/V559D; binding; competition with immobilised ligand; 1 µM): 100%

c1cncc(-c2cccc(Nc3nccc(NC4CCCCC4)n3)c2)c1
remaining binding (KIT A829P; binding; competition with immobilised ligand; 10 µM): 27%

N#Cc1ccccc1CSc1nnc2c(n1)[nH]c1ccccc12
remaining binding (KIT D816V; binding; competition with immobilised ligand; 10 µM): 75%

CNC(=O)[C@@H]1CC[C@@H](n2c(-c3ccc4cnccc4c3)nc3ccc(C(=O)NCc4cccc(C(N)=O)c4)cc32)C1
remaining binding (KIT A829P; binding; competition with immobilised ligand; 1 µM): 100%

Cc1cnc(Nc2ccc(C(=O)N3CCC(N4CCCC4)CC3)cc2)nc1-c1cc2ccccc2s1
remaining binding (KIT D816H; binding; competition with immobilised ligand; 1 µM): 7.8%

O=C(O)[C@@H]1[C@@H](Cn2nnc3ccccc3c2=O)CC[C@H]1C(=O)c1ccc(OCCC2CCOCC2)cc1
remaining binding (KIT D816H; cell-free assay; competition with immobilised ligand; 1 µM): 68%

O=C(NCCCN1CCOCC1)c1ccc(Nc2ncc(Cl)c(-c3ccc(Cl)s3)n2)cc1
remaining binding (KIT D816V; binding; competition with immobilised ligand; 1 µM): 26%

CCC(=O)N[C@H]1CC[C@@H](C(=O)N(C)c2ccc(-c3nc4ccccc4o3)cc2)C1
remaining binding (KIT D816V; cell-free assay; competition with immobilised ligand; 1 µM): 86%

CC1CCCN1c1nccc(-c2cnn3ncccc23)n1 (stereo not drawn)
remaining binding (KIT L576P; binding; 1 µM): 100%

O=C(c1ccc(Nc2ncc(Cl)c(-c3ccc(Cl)s3)n2)cc1)N1CCC(N2CCCC2)CC1
remaining binding (KIT autoinhibited; binding; competition with immobilised ligand; 1 µM): 7.2%

CN1CCN(c2cnc3c(C4CCN(C(=O)c5ccc(OC(F)(F)F)cc5N)CC4)ncnc3c2)CC1
remaining binding (KIT autoinhibited; cell-free assay; competition with immobilised ligand; 1 µM): 85%

CCN1CCN(Cc2ccc(C(=O)Nc3ccc(C)c(Oc4ccc5c(c4)CC(=O)N5)c3)cc2C(F)(F)F)CC1
remaining binding (KIT A829P; binding; competition with immobilised ligand; 1 µM): 100%

O=C(c1ccc(Nc2nccc(-c3cc4ccccc4s3)n2)cc1)N1CCC(N2CCCC2)CC1
remaining binding (KIT A829P; binding; competition with immobilised ligand; 1 µM): 31%

C[C@H](NC(=O)c1cnc2n1[C@](C)(Cc1ccc(C#N)cc1)C(=O)N2c1cc(Cl)c(F)c(Cl)c1)C(=O)NC1(c2ccccn2)CC1
remaining binding (KIT D816H; cell-free assay; competition with immobilised ligand; 1 µM): 100%

CN(C)c1nccc(-c2cnc3ncccn23)n1
remaining binding (KIT T670I/V559D; binding; 1 µM): 92%

C[C@@H]1CN(c2ccc3ncc(-c4ccc5[nH]nc(C6CC6)c5c4)n3n2)C[C@H](C)O1
remaining binding (KIT; binding; competition with immobilised ligand; 50 nM): 96%

O=C(N1CCS(=O)(=O)CC1)N1C[C@H](c2ccc(OC(F)(F)F)cc2)C[C@H](c2nc(C3CC3)no2)C1
remaining binding (KIT A829P; cell-free assay; competition with immobilised ligand; 1 µM): 100%

COc1ncc2cc3ccccc3nc2c1C#N
remaining binding (KIT D816V; cell-free assay; competition with immobilised ligand; 5 µM): 95%

C[C@@H]1CCN(c2nccc(-c3cnn4ncccc34)n2)C1
remaining binding (KIT; binding; 1 µM): 100%

C=CC(=O)N1CCC(C(=O)NCC(=O)N2CCN(c3nc(-c4cnc(N)nc4C(F)F)nc(N4CCOCC4)n3)CC2)CC1
remaining binding (KIT T670I/V559D; binding; competition with immobilised ligand; 1 µM): 82%

O=C(NCCCN1CCOCC1)c1ccc(Nc2nccc(-c3cc4ccccc4s3)n2)cc1
remaining binding (KIT D816H; binding; competition with immobilised ligand; 1 µM): 20%

COc1ccnn2ncc(-c3ccnc(N(C)C)n3)c12
remaining binding (KIT V559D/V654A; binding; 1 µM): 100%

CN1CCN(c2ccc(Nc3nccc(-c4cccc([N+](=O)[O-])c4)n3)cc2C(F)(F)F)CC1
remaining binding (KIT T670I/V559D; binding; 10 µM): 0.15%

N[C@@H]1CCN(c2nccc(-c3cnn4ncccc34)n2)C1
remaining binding (KIT V559D; binding; 1 µM): 100%

Nc1ncc2c(n1)-c1c([nH]c3ccc(C#CC4CC4)cc13)CCCC2
remaining binding (KIT V559D/V654A; binding; competition with immobilised ligand; 1 µM): 100%

C[C@@H](c1ccc(-n2cnc3c(N)ncnc32)cc1)N1CCc2nn(C)c(Cc3ccccc3)c2C1=O
remaining binding (KIT V559D/V654A; binding; competition with immobilised ligand; 0.1 µM): 78%

CN1CCN(c2ccc(Nc3nccc(-c4ccccc4)n3)cc2C(F)(F)F)CC1
remaining binding (KIT D816H; binding; 10 µM): 17%

O=C(c1ccc(Nc2ncc(Cl)c(-c3cc4ccccc4s3)n2)cc1)N1CCC(N2CCCC2)CC1
remaining binding (KIT D816V; binding; competition with immobilised ligand; 1 µM): 13%

NS(=O)(=O)c1cc(NC(=O)C2(c3ccccc3Cl)CC2)ccc1Oc1cccc(Cl)c1
remaining binding (KIT T670I/V559D; cell-free assay; competition with immobilised ligand; 1 µM): 85%

F[C@@H]1CCN(c2nccc(-c3cnn4ncccc34)n2)C1
remaining binding (KIT A829P; binding; 1 µM): 74%

CCCOc1ccc([C@H]2[C@H](C(=O)O)[C@@H](c3ccc4c(c3)OCO4)CN2CC(=O)Nc2c(CC)cccc2CC)cc1
remaining binding (KIT V559D/V654A; cell-free assay; competition with immobilised ligand; 1 µM): 98%

COc1cnc(Nc2cccc(S(N)(=O)=O)c2)nc1N1CCN(c2ccccc2)CC1
remaining binding (KIT A829P; binding; competition with immobilised ligand; 1 µM): 65%

CN(c1nccc(-c2cnn3ncccc23)n1)C1CC1
remaining binding (KIT L576P; binding; 1 µM): 100%
